Assay results: ChEMBL document CHEMBL2151030, “Improving the solubility of a new class of antiinflammatory pharmacodynamic hybrids, that release nitric oxide and inhibit cycloxygenase-2 isoenzyme” (Eur J Med Chem, 2012)
In brackets after ≈: the same amount, converted by molar mass.

Tests used:
Rattus norvegicus [1] = assay: Antiinflammatory activity in rat assessed as reduction of carrageenan-induced paw pressure at 40 mg/kg, po after 15 mins post carrageenan-challenge; format: functional; parameters: scale not given: the % may be the effect or the level left
Outline: (§1)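 Rats (Sprague-Dawley or Wistar, 150-200 g) received intraplantar carrageenan 4 h before testing, then oral compound or CMC vehicle. Paw-pressure threshold read before treatment and at 15, 30, 45 and 60 min after treatment, compared with saline and carrageenan controls.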

[2] = Solubility of the compound in PBS buffer at pH 7.4 by HPLC analysis; format: physicochemical
Outline: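 20 mM DMSO stocks diluted 1:100 into 0.01 M PBS pH 7.4 in duplicate wells of a solubility filter plate, shaken 90 min at 300 rpm. Seven-point calibration standards from 1 to 200 μM.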

Rattus norvegicus [3] = assay: Antiinflammatory activity in rat assessed as reduction of carrageenan-induced paw pressure at 40 mg/kg, po after 60 mins post carrageenan-challenge; format: functional; parameters: scale not given: the % may be the effect or the level left; outline: as §1
Rattus norvegicus [4] = assay: Antiinflammatory activity in rat assessed as reduction of carrageenan-induced oedema in right hind paw at 40 mg/kg, po after 4 hrs post carrageenan-challenge; format: functional; parameters: scale not given: the % may be the effect or the level left
Outline: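 Sprague-Dawley or Wistar rats (150-200 g). Carrageenan injected intraplantar; oral treatment with test compound or CMC vehicle. Right hind paw volume measured 4 h after carrageenan and compared with saline- and carrageenan-treated controls.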

[5] = Solubility of the compound in simulated gastric fluid without pepsin at pH 1.5 by HPLC analysis; format: physicochemical
Outline: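 Compound from 20 mM DMSO stock diluted 1:100 into 0.05 M simulated gastric fluid without pepsin (pH 1.5 with HCl), duplicate wells on a solubility filter plate, shaken 90 min at 300 rpm. Seven-point calibration standards from 1 to 200 μM.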

Mus musculus [6] = assay: Analgesic activity in Swiss albino mouse assessed as reduction of acetic acid-induced writhing at 81.6 nmol/kg, po after 5 mins; format: functional; parameters: scale not given: the % may be the effect or the level left
Outline: (§2)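 Male Swiss albino mice (23-25 g), standard diet and water ad libitum, 23 ± 1 °C, 12 h light/dark cycle. Test compound given orally; 0.6% acetic acid (10 mL/kg) injected ip. Stretching movements counted for 10 min, beginning 5 min after administration.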

Mus musculus [7] = assay: Analgesic activity in Swiss albino mouse assessed as reduction of acetic acid-induced writhing at 84 nmol/kg, po after 5 mins; format: functional; parameters: scale not given: the % may be the effect or the level left; outline: as §2
Mus musculus [8] = assay: Analgesic activity in Swiss albino mouse assessed as reduction of acetic acid-induced writhing at 40.8 nmol/kg, po after 5 mins; format: functional; parameters: scale not given: the % may be the effect or the level left; outline: as §2
Rattus norvegicus [9] = assay: Antiinflammatory activity in rat assessed as reduction of carrageenan-induced paw pressure at 40 mg/kg, po after 45 mins post carrageenan-challenge; format: functional; parameters: scale not given: the % may be the effect or the level left; outline: as §1
Rattus norvegicus [10] = assay: Antiinflammatory activity in rat assessed as reduction of carrageenan-induced paw pressure at 40 mg/kg, po after 30 mins post carrageenan-challenge; format: functional; parameters: scale not given: the % may be the effect or the level left; outline: as §1
J774 = assay: Selectivity index, ratio of IC50 for COX1-mediated PGE2 production to IC50 for COX2-mediated PGE2 production in mouse J774 cells; format: cell-based
Outline: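 Ratio of the COX-1 IC50 to the COX-2 IC50, both from PGE2 RIA in J774 cells. For COX-1, cells were given compound for 15 min, then 15 μM arachidonic acid for 30 min; lower concentrations (0.01–1 μM) were tested when warranted. For COX-2, cells were given LPS 10 µg/mL for 24 h with compound at 0.01–10 μM. IC50 came from a sigmoidal variable-slope fit.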

[11] = biological target: T1, Prostaglandin G/H synthase 2 (Mus musculus) (UniProt Q05769); assay: Inhibition of COX2-mediated PGE2 production in LPS-induced mouse J774 cells by radioimmunoassay relative to control; format: cell-based; parameters: concentration or dose not given beside the values; details: concentration not given here
T1 sequence (whole entry): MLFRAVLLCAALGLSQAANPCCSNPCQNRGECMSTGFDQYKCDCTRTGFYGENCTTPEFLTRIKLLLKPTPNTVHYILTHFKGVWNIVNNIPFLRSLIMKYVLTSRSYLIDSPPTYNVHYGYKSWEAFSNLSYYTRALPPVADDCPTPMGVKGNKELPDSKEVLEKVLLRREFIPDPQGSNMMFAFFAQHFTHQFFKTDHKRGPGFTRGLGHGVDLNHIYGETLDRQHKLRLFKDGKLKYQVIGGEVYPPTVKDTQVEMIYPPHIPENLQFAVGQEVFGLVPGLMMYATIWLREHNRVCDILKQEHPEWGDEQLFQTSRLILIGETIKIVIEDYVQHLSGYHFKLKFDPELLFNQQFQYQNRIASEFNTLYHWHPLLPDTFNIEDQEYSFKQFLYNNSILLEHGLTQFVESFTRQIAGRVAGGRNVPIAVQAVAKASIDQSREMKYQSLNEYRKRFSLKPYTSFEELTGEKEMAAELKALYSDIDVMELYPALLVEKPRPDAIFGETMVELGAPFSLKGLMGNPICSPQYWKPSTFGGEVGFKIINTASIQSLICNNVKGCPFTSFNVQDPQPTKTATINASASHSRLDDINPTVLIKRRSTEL
Outline: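 J774 cells, cultured as for the COX-1 assay, were stimulated 24 h with E. coli LPS (10 µg/mL) to induce COX-2, with or without compound at 0.01–10 μM. Supernatant PGE2 was measured by RIA as % inhibition versus control, triplicate wells, mean of three experiments. IC50 came from a sigmoidal variable-slope dose-response fit.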

[12] = biological target: T2, Prostaglandin G/H synthase 1 (Mus musculus) (UniProt P22437); assay: Inhibition of COX1-mediated PGE2 production in mouse J774 cells at 10 uM preincubated for 15 mins measured after 30 mins by radioimmunoassay relative to control; format: cell-based
T2 sequence (whole entry): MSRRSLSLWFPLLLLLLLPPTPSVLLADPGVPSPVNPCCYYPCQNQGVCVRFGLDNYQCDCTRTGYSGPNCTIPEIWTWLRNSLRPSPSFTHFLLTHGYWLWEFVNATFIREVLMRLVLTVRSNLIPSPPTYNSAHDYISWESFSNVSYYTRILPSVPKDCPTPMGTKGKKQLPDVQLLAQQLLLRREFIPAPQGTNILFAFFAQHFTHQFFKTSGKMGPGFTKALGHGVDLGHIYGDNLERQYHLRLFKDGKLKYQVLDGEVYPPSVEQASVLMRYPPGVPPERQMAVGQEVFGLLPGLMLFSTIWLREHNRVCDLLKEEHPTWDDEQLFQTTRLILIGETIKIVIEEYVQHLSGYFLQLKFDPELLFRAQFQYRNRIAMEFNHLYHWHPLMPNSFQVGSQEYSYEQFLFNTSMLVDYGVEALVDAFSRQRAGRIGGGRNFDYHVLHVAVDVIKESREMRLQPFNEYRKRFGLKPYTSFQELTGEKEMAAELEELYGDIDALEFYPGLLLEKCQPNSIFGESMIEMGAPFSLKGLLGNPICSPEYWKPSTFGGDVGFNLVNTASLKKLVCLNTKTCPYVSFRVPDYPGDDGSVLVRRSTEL
Outline: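 Murine J774 macrophages in DMEM with 10% FBS, glutamine, HEPES, pyruvate and antibiotics, adhered 2 h at 37 °C in 5% CO2. Medium was refreshed, cells were pretreated with compound for 15 min, then given 15 μM arachidonic acid for 30 min at 37 °C. PGE2 in supernatant was measured by RIA as % inhibition versus control, triplicate wells, mean of three experiments.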

[13] = biological target: T3, Prostaglandin G/H synthase 2 (Mus musculus, UniProt Q05769); assay: Inhibition of COX2-mediated PGE2 production in LPS-induced mouse J774 cells by radioimmunoassay; format: cell-based
T3 sequence (Q05769 whole entry): T1 sequence (whole entry)
Outline: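 J774 murine macrophages stimulated 24 h with E. coli LPS (10 µg/mL) to induce COX-2, with or without compound (0.01–10 μM). Supernatant PGE2 measured by RIA; percent inhibition against controls. Triplicate wells, mean of three experiments; IC50 from sigmoidal variable-slope fit.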

[14] = biological target: T4, Prostaglandin G/H synthase 1 (Mus musculus, UniProt P22437); assay: Inhibition of COX1-mediated PGE2 production in mouse J774 cells preincubated for 15 mins measured after 30 mins by radioimmunoassay; format: cell-based
T4 sequence (P22437 whole entry): T2 sequence (whole entry)
Outline: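 Murine J774 macrophages in DMEM/10% FBS, adhered 2 h at 37 °C. […] Supernatant PGE2 measured by RIA. Triplicate wells, mean of three experiments; IC50 by sigmoidal variable-slope fit.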

Mus musculus [15] = assay: Analgesic activity in Swiss albino mouse assessed as reduction of acetic acid-induced writhing at 35.9 nmol/kg, po after 5 mins; format: functional; parameters: scale not given: the % may be the effect or the level left; outline: as §2
Mus musculus [16] = assay: Analgesic activity in Swiss albino mouse assessed as reduction of acetic acid-induced writhing at 71.8 nmol/kg, po after 5 mins; format: functional; parameters: scale not given: the % may be the effect or the level left; outline: as §2
Aorta = assay: Vasorelaxant activity in Wistar rat endothelium-denuded thoracic aortic ring assessed as inhibition of KCl-induced contractile tone in presence of guanylate cyclase inhibitor ODQ; format: functional, tissue-based
Outline: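 Male normotensive Wistar rats (250–350 g); thoracic aortic rings, endothelium removed by rubbing, removal confirmed by <10% relaxation to ACh (10 µM) in KCl (30 mM)-contracted rings. ODQ 1 µM incubated after confirmation; rings contracted with KCl 30 mM, then 3-fold increasing compound concentrations (1 nM–10 µM). Isometric tension; pIC50 from half reduction of KCl tone; mean ± SE, 6–10 experiments.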

SMILES | solubility [2] [µM] | solubility [5] [µM] | inhibition [11] [%] | inhibition [12] [%] | IC50 [13] [µM] | IC50 [14] [µM] | IC50 (Aorta) [µM] | Activity (Rattus norvegicus [1]) [%] | Activity (Rattus norvegicus [3]) [%] | Activity (Rattus norvegicus [4]) [%] | Activity (Mus musculus [6]) [%] | Activity (Mus musculus [7]) [%] | Activity (Mus musculus [8]) [%] | Activity (Rattus norvegicus [9]) [%] | Activity (Rattus norvegicus [10]) [%] | Ratio IC50 (J774) | Activity (Mus musculus [15]) [%] | Activity (Mus musculus [16]) [%]
Cc1c(C(N)C(=O)OCCCCO[N+](=O)[O-])cc(-c2ccc(S(C)(=O)=O)cc2)n1-c1ccc(F)cc1 (centres undefined) | 70.8 (≈ 36.8 µg/mL) | > 200 | 82 | 1 |  | > 10 | 1.55 |  |  |  |  |  |  |  |  | > 10 | 26.9 | 40.7
Cc1c(C(N)C(=O)OCCCCO)cc(-c2ccc(S(C)(=O)=O)cc2)n1-c1cccc(F)c1 (centres undefined) |  |  | 100 | 23 | 1.5 | > 10 |  |  |  |  |  |  |  |  |  | > 6.67 |  | 

The next lines start with results.

solubility [2] [µM] | solubility [5] [µM] | inhibition [11] [%] | inhibition [12] [%] | IC50 [13] [µM] | IC50 [14] [µM] | IC50 (Aorta) [µM] | SMILES | Activity (Rattus norvegicus [1]) [%] | Activity (Rattus norvegicus [3]) [%] | Activity (Rattus norvegicus [4]) [%] | Activity (Mus musculus [6]) [%] | Activity (Mus musculus [7]) [%] | Activity (Mus musculus [8]) [%] | Activity (Rattus norvegicus [9]) [%] | Activity (Rattus norvegicus [10]) [%] | Ratio IC50 (J774) | Activity (Mus musculus [15]) [%] | Activity (Mus musculus [16]) [%]
1.1 (≈ 0.54 µg/mL) | < 1 |  |  |  |  |  | Cc1c(CC(=O)OCCCO[N+](=O)[O-])cc(-c2ccc(S(C)(=O)=O)cc2)n1-c1cccc(F)c1 | 40 | 17 | 35 | 26.4 | 71.2 | 23.3 | 40 | 41 |  |  | 
 |  | 59 | 15 | 1.41 | > 10 |  | Cc1c(C(N)C(=O)OCCCCO[N+](=O)[O-])cc(-c2ccc(S(C)(=O)=O)cc2)n1-c1cccc(F)c1 (centres undefined) |  |  |  |  |  |  |  |  | > 7.09 |  | 
 |  | 100 | 5 | 1.51 | > 10 |  | Cc1c(C(N)C(=O)OCCCO[N+](=O)[O-])cc(-c2ccc(S(C)(=O)=O)cc2)n1-c1cccc(F)c1 (centres undefined) |  |  |  |  |  |  |  |  | > 6.62 |  | 
